Reference: ChEMBL document CHEMBL4602710 (ACS Med Chem Lett, 2020)
Values after ≈ are worked out from the molar mass of the structure shown. Active and inactive are the calls of the source. The rule behind the calls is not given here.

Legend:
[1] = AUC in human at 45 mg, po administered as single dose; type: ADME, organism-based; conditions: in vivo
How it was run: (§1)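 Healthy human volunteers given a single oral 45 mg dose, either without pretreatment or after pretreatment with 20 mg omeprazole; plasma AUC compared.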

[2] = Half life at steady state in human at 2 to 50 mg administered once daily; type: ADME; conditions: in vivo, read-out: t1/2ss
[3] = AUC in human at 45 mg, po administered as single dose pretreated with omeprazole; type: ADME, organism-based; conditions: in vivo; how it was run: as §1
[4] = Solubility of compound at pH 7.4; type: physicochemical; conditions: buffer
[5] = Distribution coefficient, logD of compound; type: physicochemical; conditions: octanol/water
[6] = Solubility of compound at pH 2; type: physicochemical; conditions: buffer
[7] = Clearance in human liver microsomes; type: ADME, Microsome
[8] = Fraction unbound in rat plasma; type: ADME, cell-free
[9] = Apparent clearance in rat hepatocytes; type: ADME, cell-based, Hepatocyte
[10] = Clearance in rat at 1 mg/kg, iv or 5 mg/kg, po; type: ADME, organism-based; conditions: in vivo
[11] = Volume of distribution at steady state in rat at 1 mg/kg, iv or 5 mg/kg, po; type: ADME, organism-based; conditions: in vivo, read-out: Vdss
[12] = Half life in rat at 1 mg/kg, iv or 5 mg/kg, po; type: ADME, organism-based; conditions: in vivo
[13] = Fraction unbound in dog plasma; type: ADME, cell-free, Canis lupus familiaris
[14] = Oral bioavailability in rat at 5 mg/kg; type: ADME, organism-based; conditions: in vivo
Hepatocyte [15] = assay: Apparent clearance in dog hepatocytes; type: ADME, cell-based, Canis lupus familiaris
[16] = Clearance in dog at 1 mg/kg, iv or 5 mg/kg, po; type: ADME, organism-based, Canis lupus familiaris; conditions: in vivo
[17] = Volume of distribution at steady state in dog at 1 mg/kg, iv or 5 mg/kg, po; type: ADME, organism-based, Canis lupus familiaris; conditions: in vivo, read-out: Vdss
[18] = Half life in dog at 1 mg/kg, iv or 5 mg/kg, po; type: ADME, organism-based, Canis lupus familiaris; conditions: in vivo
[19] = Oral bioavailability in dog at 5 mg/kg; type: ADME, organism-based, Canis lupus familiaris; conditions: in vivo
[20] = Fraction unbound in monkey plasma; type: ADME, cell-free, Macaca mulatta; conditions: rhesus monkey
Hepatocyte [21] = assay: Apparent clearance in monkey hepatocytes; type: ADME, cell-based, Macaca mulatta; conditions: rhesus monkey
[22] = Clearance in monkey at 1 mg/kg, iv or 5 mg/kg, po; type: ADME, organism-based, Macaca mulatta; conditions: rhesus monkey, in vivo
[23] = Volume of distribution at steady state in monkey at 1 mg/kg, iv or 5 mg/kg, po; type: ADME, organism-based, Macaca mulatta; conditions: rhesus monkey, in vivo, read-out: Vdss
[24] = Half life in monkey at 1 mg/kg, iv or 5 mg/kg, po; type: ADME, organism-based, Macaca mulatta; conditions: rhesus monkey, in vivo
[25] = Oral bioavailability in monkey at 5 mg/kg; type: ADME, organism-based, Macaca mulatta; conditions: rhesus monkey, in vivo
[26] = Fraction unbound in human plasma; type: ADME, cell-free
[27] = Apparent clearance in human hepatocytes; type: ADME, cell-based, Hepatocyte
[28] = AUC in dog pretreated with famotidine; type: ADME, Canis lupus familiaris; conditions: in vivo
[29] = AUC in dog pretreated with pentagastrin; type: ADME, Canis lupus familiaris; conditions: in vivo
[30] = target: Tyrosine-protein kinase JAK2 (Homo sapiens, UniProt O60674); assay: Inhibition of wild-type human partial length JAK2 JH1 catalytic domain (A829 to G1132 residues) expressed in mammalian expression system by Kinomescan method
Mus musculus [31] = assay: Protective activity in NZBWF1/J mouse SLE model assessed as reduction in proteinuria at 0.25%, po administered daily for 12 weeks measured weekly from week 28-40; type: functional, organism-based
How it was run: (§2)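 Spontaneous lupus model in NZB/W F1 mice, treated for 12 weeks. Proteinuria score followed from weeks 28–40; survival assessed at week 40.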

Mus musculus [32] = assay: Protective activity in NZBWF1/J mouse SLE model assessed as increase in animal survival rate at 0.25%, po administered daily for 12 weeks measured at week 40; type: functional, organism-based; how it was run: as §2
[33] = Toxicity in human assessed as adverse events at 2 to 50 mg administered as single dose; conditions: in vivo
How it was run: (§3)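 Healthy human volunteers received single doses of 2–50 mg or multiple doses of 15–50 mg; adverse events and laboratory abnormalities recorded.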

[34] = Toxicity in human assessed as clinical abnormalities at 2 to 50 mg administered as single dose; conditions: in vivo; how it was run: as §3
[35] = Toxicity in human assessed as adverse events at 15 to 50 mg administered as multiple doses; conditions: in vivo; how it was run: as §3
[36] = Toxicity in human assessed as clinical abnormalities at 15 to 50 mg administered as multiple doses; conditions: in vivo; how it was run: as §3

Sequence of Tyrosine-protein kinase JAK2 (O60674 whole entry, the tested form may be a part): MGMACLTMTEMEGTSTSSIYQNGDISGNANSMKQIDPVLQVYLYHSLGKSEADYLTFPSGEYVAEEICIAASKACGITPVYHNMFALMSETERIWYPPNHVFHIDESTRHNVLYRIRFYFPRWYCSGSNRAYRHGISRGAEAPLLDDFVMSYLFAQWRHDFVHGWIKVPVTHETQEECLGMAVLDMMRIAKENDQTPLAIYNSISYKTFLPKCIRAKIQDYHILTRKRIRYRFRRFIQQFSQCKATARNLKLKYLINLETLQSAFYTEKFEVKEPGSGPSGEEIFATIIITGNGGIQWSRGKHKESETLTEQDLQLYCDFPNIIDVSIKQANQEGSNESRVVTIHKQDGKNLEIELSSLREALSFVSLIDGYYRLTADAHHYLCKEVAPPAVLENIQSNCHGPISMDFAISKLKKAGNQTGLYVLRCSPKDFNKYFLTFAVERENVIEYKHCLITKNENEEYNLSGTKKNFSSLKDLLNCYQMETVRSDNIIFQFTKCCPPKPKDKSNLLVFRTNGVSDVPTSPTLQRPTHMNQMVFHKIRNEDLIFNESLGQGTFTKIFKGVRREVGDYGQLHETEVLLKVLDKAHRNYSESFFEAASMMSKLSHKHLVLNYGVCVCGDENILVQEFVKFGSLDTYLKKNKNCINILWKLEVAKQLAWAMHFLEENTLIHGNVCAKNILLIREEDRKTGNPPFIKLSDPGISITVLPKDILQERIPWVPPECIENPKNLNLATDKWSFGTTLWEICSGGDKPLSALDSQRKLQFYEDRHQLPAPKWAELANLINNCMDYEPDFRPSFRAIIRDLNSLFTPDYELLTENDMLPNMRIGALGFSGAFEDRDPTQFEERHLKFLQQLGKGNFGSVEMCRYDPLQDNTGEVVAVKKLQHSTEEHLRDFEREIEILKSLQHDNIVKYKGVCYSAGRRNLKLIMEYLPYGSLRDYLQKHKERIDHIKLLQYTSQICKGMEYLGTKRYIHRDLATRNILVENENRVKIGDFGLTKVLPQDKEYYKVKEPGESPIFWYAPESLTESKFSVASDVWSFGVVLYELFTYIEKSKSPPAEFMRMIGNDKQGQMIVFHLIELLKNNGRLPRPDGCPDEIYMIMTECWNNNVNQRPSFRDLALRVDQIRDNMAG

## Nc1cncc(-c2cn3ccnc3c(Nc3ccc(N4CCN(C5COC5)CC4)cc3)n2)n1 [LANRAPLENIB]
[1]
  AUC: 6.19 µM·h
[2]
  half-life: 21.3 to 24.6 h
[3]
  AUC: 6.46 µM·h
[4]
  solubility: 99 µM (≈ 43.9 µg/mL)
[5]
  logD: 1.3
[6]
  solubility: > 100 µM
[7]
  CLhep predicted: < 1.83 mL/min/kg
[8]
  fraction unbound: 0.118
[9]
  CLH(app): 23.3 mL/min/kg
[10]
  clearance: 29.5 mL/min/kg
[11]
  Vd: 2.5 L/kg
[12]
  half-life: 3.7 h
[13]
  fraction unbound: 0.385
[14]
  bioavailability: 60%
Hepatocyte [15]
  CLH(app): 4.67 mL/min/kg
[16]
  clearance: 5.5 mL/min/kg
[17]
  Vd: 1.6 L/kg
[18]
  half-life: 5.3 h
[19]
  bioavailability: 100%
[20]
  fraction unbound: 0.322
Hepatocyte [21]
  CLH(app): 4.67 mL/min/kg
[22]
  clearance: 9.67 mL/min/kg
[23]
  Vd: 1.3 L/kg
[24]
  half-life: 2.3 h
[25]
  bioavailability: 100%
[26]
  fraction unbound: 0.204
[27]
  CLH(app): 0.83 mL/min/kg
[28]
  AUC: 10.2 µM·h
[29]
  AUC: 8.8 µM·h
[30]
  IC50: 120 nM
Mus musculus [31]
  Activity: Active
Mus musculus [32]
  Activity: Active
[33]
  Activity: Non-Toxic
[34]
  Activity: Non-Toxic
[35]
  Activity: Non-Toxic
[36]
  Activity: Non-Toxic
